# Where a name gives a salt, the structure may show the parent alone.
# Columns and labels:
# Type in all cases: functional
# [1] = Competitive inhibition of Cu2-amyloid beta (1 to 20) complex-induced DTBC oxidation by spectrophotometry
# In short: (§1)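 Cu(II)–Aβ complex formed just before assay by mixing stoichiometric Cu(II) and peptide at μM level in the reaction solution. Several concentrations of DTBC or THB substrate are incubated with a constant Cu(II)–Aβ concentration in 0.1 M HEPES, pH 7.4, 25 °C. Ki is obtained from Lineweaver–Burk analysis assuming competitive inhibition.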
# [2] = Competitive inhibition of Cu2-amyloid beta (1 to 16) complex-induced DTBC oxidation by spectrophotometry; in short: as §1
# [3] = Competitive inhibition of Cu2-amyloid beta (1 to 20) complex-induced THB oxidation by spectrophotometry; in short: as §1
# [4] = Inhibition of Cu2-amyloid beta (1 to 20) complex-induced dopamine oxidation by spectrophotometry
# In short: (§2)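 Cu(II)–Aβ prepared fresh from stoichiometric Cu(II) and peptide at μM level. Dopamine oxidation (1.0 mM for inhibition plots; varied for Lineweaver–Burk) is catalysed by 2.0 μM Cu–Aβ1-40, 3.0 μM Cu–Aβ1-16, or 3.0 or 17.0 μM Cu–Aβ1-20, in 0.1 M HEPES pH 7.4, 25 °C. Inhibitor is titrated to give IC50. Ki comes from a 1/v vs 1/[dopamine] plot, competitive model.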
# [5] = Inhibition of Cu2-amyloid beta (1 to 16) complex-induced dopamine oxidation by spectrophotometry; in short: as §2
# [6] = Competitive inhibition of full-length Cu2-amyloid beta (1 to 40) complex-induced dopamine oxidation by Lineweaver-Burk plot analysis; in short: as §2
# [7] = Inhibition of Cu2-amyloid beta (1 to 40) complex-induced dopamine oxidation by spectrophotometry; in short: as §2
# [8] = Inhibition of Cu2-amyloid beta (1 to 16) complex-induced DTBC oxidation by spectrophotometry; in short: as §1
# [9] = Inhibition of Cu2-amyloid beta (1 to 16) complex-induced THB oxidation by spectrophotometry; in short: as §1
compound,measurement,setting,value
Cc1ncc(COP(=O)(O)O)c(C=O)c1O [PYRIDOXAL PHOSPHATE ANHYDROUS],Ki,[1],0.2 mM
same,Ki,[2],0.13 mM
Cc1ncc(CO)c(C=O)c1O [PYRIDOXAL],Ki,[1],1.12 mM
same,Ki,[2],0.67 mM
same,Ki,[3],2.8 mM
Cc1ncc(CO)c(CN)c1O [PYRIDOXAMINE],IC50,[4],7 mM
same,Ki,[4],1.4 mM
same,IC50,[5],7 mM
same,Ki,[6],1.42 mM
same,IC50,[7],7 mM
Cc1ncc(CO)c(CO)c1O [PYRIDOXINE HYDROCHLORIDE],Ki,[8],5.05 mM
same,Ki,[4],8.29 mM
same,Ki,[5],5.56 mM
same,Ki,[9],8.67 mM
